Experiments:
[1] = target: T1, Histone deacetylase-like amidohydrolase (Alcaligenes sp. (strain DSM 11172) (Bordetella sp. (strain FB188)), UniProt Q70I53); test: Inhibition of Bordetella FB188 HDAH using Boc-L-Lys(acetyl)-MCA as substrate by fluorogenic enzymatic assay
T1 sequence (Q70I53 whole entry): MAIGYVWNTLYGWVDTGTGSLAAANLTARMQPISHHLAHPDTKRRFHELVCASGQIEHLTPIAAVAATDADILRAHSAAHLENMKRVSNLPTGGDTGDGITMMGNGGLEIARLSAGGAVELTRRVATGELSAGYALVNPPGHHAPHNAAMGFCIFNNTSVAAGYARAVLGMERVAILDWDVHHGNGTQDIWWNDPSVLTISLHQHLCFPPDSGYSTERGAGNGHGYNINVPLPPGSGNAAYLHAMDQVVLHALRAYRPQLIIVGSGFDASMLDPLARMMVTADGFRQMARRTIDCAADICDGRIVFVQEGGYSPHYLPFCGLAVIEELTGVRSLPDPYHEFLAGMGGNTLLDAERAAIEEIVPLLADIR

Histone deacetylase 7 = target: T2, Histone deacetylase 7 (Homo sapiens, UniProt Q8WUI4); test: Inhibition of recombinant human HDAC7 using Boc-L-Lys(trifluoroacetyl)-MCA as substrate by fluorogenic enzymatic assay
T2 sequence (Q8WUI4 whole entry): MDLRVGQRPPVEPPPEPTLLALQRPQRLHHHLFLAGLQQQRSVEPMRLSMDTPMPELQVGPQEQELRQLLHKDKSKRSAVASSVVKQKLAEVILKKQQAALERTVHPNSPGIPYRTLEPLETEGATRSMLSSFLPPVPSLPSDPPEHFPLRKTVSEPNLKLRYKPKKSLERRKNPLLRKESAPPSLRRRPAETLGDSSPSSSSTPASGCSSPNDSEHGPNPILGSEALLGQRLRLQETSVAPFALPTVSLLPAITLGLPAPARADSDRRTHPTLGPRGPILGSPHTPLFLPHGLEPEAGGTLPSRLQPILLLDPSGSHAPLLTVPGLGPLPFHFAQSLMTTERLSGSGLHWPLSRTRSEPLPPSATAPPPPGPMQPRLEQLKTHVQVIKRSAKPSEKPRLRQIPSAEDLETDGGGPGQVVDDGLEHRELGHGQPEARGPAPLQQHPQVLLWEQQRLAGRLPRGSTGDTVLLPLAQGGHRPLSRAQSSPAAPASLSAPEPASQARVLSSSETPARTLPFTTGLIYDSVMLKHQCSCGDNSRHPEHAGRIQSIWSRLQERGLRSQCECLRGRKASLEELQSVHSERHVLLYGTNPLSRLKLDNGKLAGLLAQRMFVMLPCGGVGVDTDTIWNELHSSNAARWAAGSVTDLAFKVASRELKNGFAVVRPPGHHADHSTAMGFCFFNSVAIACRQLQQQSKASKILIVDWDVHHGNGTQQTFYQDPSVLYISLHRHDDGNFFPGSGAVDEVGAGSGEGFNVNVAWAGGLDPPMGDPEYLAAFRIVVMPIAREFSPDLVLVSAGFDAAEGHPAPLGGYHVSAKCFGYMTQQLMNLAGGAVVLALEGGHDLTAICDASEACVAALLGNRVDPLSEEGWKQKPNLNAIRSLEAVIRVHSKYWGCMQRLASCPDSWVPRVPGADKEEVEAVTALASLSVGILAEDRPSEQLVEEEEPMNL

[2] = target: T3, Protein deacetylase HDAC6 (Homo sapiens, UniProt Q9UBN7); test: Inhibition of recombinant human HDAC6 using Boc-L-Lys(acetyl)-MCA as substrate by fluorogenic enzymatic assay
T3 sequence (Q9UBN7 whole entry): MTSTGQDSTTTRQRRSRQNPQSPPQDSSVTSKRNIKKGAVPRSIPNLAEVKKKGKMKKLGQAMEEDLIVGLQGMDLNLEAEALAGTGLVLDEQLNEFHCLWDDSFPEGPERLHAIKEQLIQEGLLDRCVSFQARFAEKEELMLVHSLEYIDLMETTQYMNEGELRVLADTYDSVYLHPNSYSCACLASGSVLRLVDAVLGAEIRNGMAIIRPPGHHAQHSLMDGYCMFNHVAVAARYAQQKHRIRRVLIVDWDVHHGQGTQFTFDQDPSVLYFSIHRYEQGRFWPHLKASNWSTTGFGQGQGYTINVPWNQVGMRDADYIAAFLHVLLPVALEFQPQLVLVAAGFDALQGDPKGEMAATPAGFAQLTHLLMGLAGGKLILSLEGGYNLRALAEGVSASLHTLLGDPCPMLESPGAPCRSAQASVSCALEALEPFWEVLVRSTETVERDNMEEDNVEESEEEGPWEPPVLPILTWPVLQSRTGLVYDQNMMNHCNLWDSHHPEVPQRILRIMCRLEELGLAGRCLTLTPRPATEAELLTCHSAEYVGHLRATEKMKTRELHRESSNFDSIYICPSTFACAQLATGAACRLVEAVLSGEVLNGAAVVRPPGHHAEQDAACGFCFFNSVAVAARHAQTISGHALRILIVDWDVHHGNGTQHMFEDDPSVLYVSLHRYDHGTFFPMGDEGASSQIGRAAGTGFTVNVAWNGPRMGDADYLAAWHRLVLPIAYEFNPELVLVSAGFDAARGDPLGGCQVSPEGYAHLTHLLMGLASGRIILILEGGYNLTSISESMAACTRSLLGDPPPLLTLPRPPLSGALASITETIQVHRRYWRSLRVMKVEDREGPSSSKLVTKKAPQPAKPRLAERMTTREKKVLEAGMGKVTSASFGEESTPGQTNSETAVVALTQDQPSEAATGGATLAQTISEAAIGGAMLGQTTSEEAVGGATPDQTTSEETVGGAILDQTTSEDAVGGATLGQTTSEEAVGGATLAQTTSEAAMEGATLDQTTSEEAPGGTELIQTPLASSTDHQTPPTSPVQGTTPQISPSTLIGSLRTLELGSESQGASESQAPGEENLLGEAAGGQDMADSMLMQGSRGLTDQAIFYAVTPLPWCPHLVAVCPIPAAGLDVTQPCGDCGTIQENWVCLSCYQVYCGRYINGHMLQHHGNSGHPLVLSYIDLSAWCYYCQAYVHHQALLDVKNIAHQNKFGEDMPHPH

Histone deacetylase 8 = target: T4, Histone deacetylase 8 (Homo sapiens, UniProt Q9BY41); test: Inhibition of recombinant human HDAC8 using Boc-L-Lys(trifluoroacetyl)-MCA as substrate by fluorogenic enzymatic assay
T4 sequence (Q9BY41 whole entry): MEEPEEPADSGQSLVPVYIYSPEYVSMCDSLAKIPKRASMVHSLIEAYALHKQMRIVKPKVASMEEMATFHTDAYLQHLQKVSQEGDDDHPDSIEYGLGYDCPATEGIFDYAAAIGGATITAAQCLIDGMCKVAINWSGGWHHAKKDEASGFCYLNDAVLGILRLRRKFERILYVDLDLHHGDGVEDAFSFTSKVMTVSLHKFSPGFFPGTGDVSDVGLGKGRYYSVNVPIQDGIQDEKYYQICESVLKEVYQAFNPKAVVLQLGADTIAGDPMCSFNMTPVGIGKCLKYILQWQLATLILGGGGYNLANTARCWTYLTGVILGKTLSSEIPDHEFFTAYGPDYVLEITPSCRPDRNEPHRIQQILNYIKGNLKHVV

Histone deacetylase 1 = Histone deacetylase 1 (Homo sapiens, UniProt Q13547); test: Inhibition of recombinant human HDAC1 using Boc-L-Lys(acetyl)-MCA as substrate by fluorogenic enzymatic assay
Sequence of Histone deacetylase 1 (Q13547 whole entry): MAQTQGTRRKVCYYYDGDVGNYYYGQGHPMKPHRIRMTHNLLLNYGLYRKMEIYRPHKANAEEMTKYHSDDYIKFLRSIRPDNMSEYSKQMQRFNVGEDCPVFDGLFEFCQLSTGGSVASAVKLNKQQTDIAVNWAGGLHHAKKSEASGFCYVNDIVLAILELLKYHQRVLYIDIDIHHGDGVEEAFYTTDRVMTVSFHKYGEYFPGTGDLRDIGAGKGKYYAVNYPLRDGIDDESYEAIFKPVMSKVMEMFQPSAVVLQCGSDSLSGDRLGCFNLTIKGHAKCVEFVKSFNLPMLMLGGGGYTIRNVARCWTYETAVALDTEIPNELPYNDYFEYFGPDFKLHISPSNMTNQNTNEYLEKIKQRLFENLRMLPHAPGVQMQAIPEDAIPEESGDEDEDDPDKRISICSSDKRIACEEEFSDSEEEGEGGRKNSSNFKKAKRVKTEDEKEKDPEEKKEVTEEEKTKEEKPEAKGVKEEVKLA

Histone deacetylase [3] = test: Inhibition of HDAC in human K562 cells using Boc-L-Lys(acetyl)-MCA as substrate by fluorogenic cellular assay; type: cell-based
Method in brief: (§1)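 K562 cells were grown in RPMI with 10% FCS, L-glutamine and gentamycin, then pelleted. Lysis in 50 mM Tris–HCl pH 8.5, 1 M NaCl, 1 mM MgCl₂, Triton X-100 (up to 5× pellet volume), 2 h at 37 °C. The diluted lysate replaces recombinant enzyme in the two-step fluorogenic trypsin-coupled assay with substrate at 20 µM final. Read-out is AMC fluorescence (ex 390, em 460 nm), giving IC50.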

Histone deacetylase [4] = test: Inhibition of HDAC in human K562 cells using Boc-L-Lys(trifluoroacetyl)-MCA as substrate by fluorogenic cellular assay; type: cell-based; method in brief: as §1

| SMILES | Kd [1] | Kd (Histone deacetylase 7) | Kd [2] | Kd (Histone deacetylase 8) | Kd (Histone deacetylase 1) | IC50 (Histone deacetylase [3]) | IC50 (Histone deacetylase [4]) |
| --- | --- | --- | --- | --- | --- | --- | --- |
| O=C(NO)C(F)(F)C(F)(F)C(F)(F)C(F)(F)C(F)(F)C(F)(F)C(=O)Nc1cccc(-c2ccccc2)c1 | 450 nM | 14 µM | 15 µM | 60 µM | 30 µM |  |  |
| Cc1ccc(NC(=O)C(F)(F)C(F)(F)C(F)(F)C(F)(F)C(F)(F)C(F)(F)C(=O)NO)cc1C | 260 nM | 3.3 µM | 24 µM | 14 µM | 24 µM | > 50 µM | > 50 µM |
| O=C(NO)C(F)(F)C(F)(F)C(F)(F)C(F)(F)C(F)(F)C(F)(F)C(=O)Nc1cccc2cc3ccccc3cc12 | 740 nM | 13 µM | 5.9 µM | 1.4 µM | 14 µM | > 50 µM | > 50 µM |
| O=C(NO)C(F)(F)C(F)(F)C(F)(F)C(F)(F)C(F)(F)C(F)(F)C(=O)Nc1ccc(-c2cnnn2-c2ccccc2)cc1 | 4500 nM | 12 µM | 47 µM | > 100 µM | 66 µM |  |  |
| CC(=O)Nc1ccc(NC(=O)C(F)(F)C(F)(F)C(F)(F)C(F)(F)C(F)(F)C(F)(F)C(=O)NO)cc1 | 1300 nM | 13 µM | 9.2 µM | 36 µM | 18 µM | > 50 µM | > 50 µM |
| O=C(NO)C(F)(F)C(F)(F)C(F)(F)C(F)(F)C(F)(F)C(F)(F)C(=O)Nc1cc2ccccc2c2ccccc12 | 290 nM | 11 µM | 10 µM | 5.3 µM | 18 µM |  |  |
| O=C(NO)C(F)(F)C(F)(F)C(F)(F)C(F)(F)C(F)(F)C(F)(F)C(=O)Nc1ccccc1-c1ccccc1 | 860 nM | 14 µM | 9.2 µM | 5.3 µM | 49 µM | > 50 µM | > 50 µM |
| O=C(Nc1ccccc1)C(F)(F)C(F)(F)C(F)(F)C(F)(F)C(F)(F)C(F)(F)C(=O)Nc1ccccc1 | 27000 nM | > 100 µM | > 100 µM | > 100 µM | > 100 µM |  |  |
| Cc1ccc(NC(=O)C(F)(F)C(F)(F)C(F)(F)C(F)(F)C(F)(F)C(F)(F)C(=O)NO)cc1 | 270 nM | 52 µM | > 100 µM | 34 µM | 14 µM |  |  |
| O=C(NO)C(F)(F)C(F)(F)C(F)(F)C(F)(F)C(F)(F)C(F)(F)C(=O)Nc1ccc2cc3ccccc3cc2c1 | 9100 nM | 38 µM | 11 µM | 60 µM | 65 µM |  |  |
| O=C(NO)C(F)(F)C(F)(F)C(F)(F)C(F)(F)C(F)(F)C(F)(F)C(=O)Nc1ccc2ccc3cccc4ccc1c2c34 | 600 nM | 75 µM | 17 µM | 47 µM | 22 µM |  |  |
| O=C(NO)C(F)(F)C(F)(F)C(F)(F)C(F)(F)C(F)(F)C(F)(F)C(=O)Nc1ccc(Cl)cc1 | 210 nM | 19 µM | 23 µM | 35 µM | 12 µM |  |  |
| O=C(NO)C(F)(F)C(F)(F)C(F)(F)C(F)(F)C(F)(F)C(F)(F)C(=O)Nc1cccc2ccccc12 | 370 nM | 20 µM | 32 µM | 19 µM | 29 µM |  |  |
| N#Cc1ccc(NC(=O)C(F)(F)C(F)(F)C(F)(F)C(F)(F)C(F)(F)C(F)(F)C(=O)NO)cc1 | 230 nM | 32 µM | 71 µM | 35 µM | 18 µM |  |  |
| O=C(NO)C(F)(F)C(F)(F)C(F)(F)C(F)(F)C(F)(F)C(F)(F)C(=O)Nc1ccc(-c2ccccc2)cc1 | 8800 nM | 14 µM | 49 µM | 57 µM | 31 µM |  |  |
| O=C(NO)C(F)(F)C(F)(F)C(F)(F)C(F)(F)C(F)(F)C(F)(F)C(=O)Nc1ccc(-c2cn(-c3ccccc3)nn2)cc1 | 7000 nM | 30 µM | 8.2 µM | > 100 µM | > 100 µM |  |  |
